Test results as given in ChEMBL document CHEMBL1122309 (J Med Chem, 1983).

Tests used:
[1] = target: T1, Cholesterol side-chain cleavage enzyme, mitochondrial (Bos taurus, UniProt P00189); assay: Inhibition of bovine cholesterol side-chain cleavage desmolase, cytochrome P450 11A1; none; conditions: cattle
T1 sequence (P00189 whole entry): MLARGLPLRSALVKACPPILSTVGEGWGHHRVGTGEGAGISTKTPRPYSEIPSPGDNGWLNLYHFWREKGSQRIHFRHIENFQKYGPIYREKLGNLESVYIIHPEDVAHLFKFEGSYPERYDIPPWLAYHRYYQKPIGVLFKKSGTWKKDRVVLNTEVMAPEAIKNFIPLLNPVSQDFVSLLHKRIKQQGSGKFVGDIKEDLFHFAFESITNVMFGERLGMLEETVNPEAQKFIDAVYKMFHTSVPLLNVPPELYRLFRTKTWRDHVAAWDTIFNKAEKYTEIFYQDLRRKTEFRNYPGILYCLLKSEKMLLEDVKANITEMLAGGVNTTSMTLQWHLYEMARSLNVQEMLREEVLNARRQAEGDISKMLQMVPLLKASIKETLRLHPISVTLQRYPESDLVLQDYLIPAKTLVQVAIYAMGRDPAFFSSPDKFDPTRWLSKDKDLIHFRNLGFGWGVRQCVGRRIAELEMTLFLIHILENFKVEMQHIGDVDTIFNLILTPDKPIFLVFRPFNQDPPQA
Procedure, shortened: (§1)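 Enzyme source was the mitochondrial fraction of bovine adrenal cortex, stored at -70 °C. Substrate [14C]cholesterol; [14C]isocaproic acid released was measured. Inhibitors were added in 10 μL ethanol (ethanol alone in controls) to a 1.0 mL assay and preincubated 5 min at 30 °C. The reaction was started with 1 mg mitochondrial protein and sampled at 2, 4 and 6 min. Result given as % of control rate; apparent Ki from Lineweaver-Burk plots.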

[2] = target: T2, Aromatase (Homo sapiens, UniProt P11511); assay: Inhibition of human placental aromatase Cytochrome P450 19A1; none
T2 sequence (P11511 whole entry): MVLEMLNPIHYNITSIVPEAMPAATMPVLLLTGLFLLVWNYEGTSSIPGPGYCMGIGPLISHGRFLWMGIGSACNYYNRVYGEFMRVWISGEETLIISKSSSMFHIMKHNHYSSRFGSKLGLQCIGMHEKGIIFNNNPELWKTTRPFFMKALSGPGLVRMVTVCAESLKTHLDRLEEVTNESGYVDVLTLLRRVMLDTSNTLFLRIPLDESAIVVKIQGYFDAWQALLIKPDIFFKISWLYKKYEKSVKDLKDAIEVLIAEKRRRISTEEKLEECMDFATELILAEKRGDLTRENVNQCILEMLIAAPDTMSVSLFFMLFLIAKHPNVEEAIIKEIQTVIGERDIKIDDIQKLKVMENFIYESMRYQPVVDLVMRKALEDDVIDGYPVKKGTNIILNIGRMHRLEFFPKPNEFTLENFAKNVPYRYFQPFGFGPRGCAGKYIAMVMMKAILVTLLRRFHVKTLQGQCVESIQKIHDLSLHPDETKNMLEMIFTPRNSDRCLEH

[3] = target: T1, Cholesterol side-chain cleavage enzyme, mitochondrial; assay: (§2) Inhibition of bovine cholesterol side-chain cleavage desmolase, cytochrome P450 11A1; set-up: concentration or dose not given beside the values; conditions: cattle; procedure, shortened: as §1
[4] = target: T1, Cholesterol side-chain cleavage enzyme, mitochondrial; assay: as §2; conditions: cattle; procedure, shortened: as §1

SMILES | Inhibition [1] | Inhibition [2] | Inhibition [3] | Inhibition [4]
CCC1(c2ccccc2)CCC(=O)NC1=O (stereo not drawn) [GLUTETHIMIDE] | Not Active | Not Active |  | 
CCC1(c2ccc([N+](=O)[O-])cc2)CCC(=O)NC1=O (stereo not drawn) [4-NITROGLUTETHIMIDE] |  |  | 20% | 
CCC1(c2ccc(NC=O)cc2)CCC(=O)NC1=O (stereo not drawn) |  |  | 12% | 
CCC1(c2ccc(N)cc2)CCC(=O)N(N)C1=O (stereo not drawn) |  |  | 50% | 
CCC1(c2ccc(O)c(N)c2)CCC(=O)NC1=O (stereo not drawn) |  | Not Active | 35% | 
CCC1(c2ccc(N)cc2)CC(N)C(=O)NC1=O (stereo not drawn) |  |  | 45% | 
CCC1(c2cccc(N)c2)CCC(=O)NC1=O (stereo not drawn) |  |  |  | 13%
CCC1(c2ccc(O)cc2)CCC(=O)NC1=O (stereo not drawn) [P-HYDROXYGLUTETHIMIDE] | Not Active | Not Active |  | 
CCC1(c2ccc(NC(C)=O)cc2)CCC(=O)NC1=O (stereo not drawn) | Not Active | Not Active |  | 
CCC1(c2ccc(O)c([N+](=O)[O-])c2)CCC(=O)NC1=O (stereo not drawn) | Not Active | Not Active |  | 
CCC1(c2ccc(N)cc2)CCC(=O)NC1=O (stereo not drawn) [AMINOGLUTETHIMIDE] |  |  | 85% | 
CCC1(c2ccc(N)c(O)c2)CCC(=O)NC1=O (stereo not drawn) | Not Active | Not Active |  | 
